The values below come from PMC10374283 (Journal of medicinal chemistry, 2023).

“Also recorded” adds a separate entry of the source.

Data set [1] can be described thus: Colloidal aggregation by dynamic light scattering. Format: physicochemical. The note with it: for colloid-like particle formation by DLS: 50 mM KPi pH 7.0, 1% DMSO; for CAC relative to Nsp14 IC50: DLS CAC divided by Nsp14 IC50.
For a further data set, the target named is Nsp14 (Severe acute respiratory syndrome coronavirus 2, UniProt P0DTD1). Kind of data set: Assessment of covalent binding to Nsp14 by LC-MS. Also noted: species or system SARS-CoV-2. In outline:
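SARS-CoV-2 Nsp14 was E. coli-expressed with a His6-SUMO tag and purified after SUMO removal. Protein was incubated with a 20-fold molar excess of test compound for 2 h at room temperature (20 °C), then diluted in 0.1% formic acid. Separation used HPLC with a 5–95% acetonitrile/water gradient, followed by ESI time-of-flight mass spectrometry.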

The subject of data set [2] is malate dehydrogenase (MDH). Kind of data set: Aggregation counter-screen, malate dehydrogenase inhibition. The settings on record: for inhibition of MDH: absence of detergent; for inhibition of MDH with detergent: with 0.01% Triton X-100. It is filed as biochemical. For orientation: Counterscreens check selectivity or assay interference.
The target of data set [3] is T1, SARS-CoV-2 Nsp14 (Severe acute respiratory syndrome coronavirus 2, UniProt P0DTD1). Kind of data set: biochemical. It is filed as biochemical.
Another data set deals with AmpC β-lactamase (AmpC) (Escherichia coli, UniProt P00811). It is filed as biochemical. The note with it: for inhibition of AmpC: absence of detergent; for inhibition of AmpC with detergent: with 0.01% Triton X-100.
AmpC β-lactamase (AmpC), sequence (P00811 20-377): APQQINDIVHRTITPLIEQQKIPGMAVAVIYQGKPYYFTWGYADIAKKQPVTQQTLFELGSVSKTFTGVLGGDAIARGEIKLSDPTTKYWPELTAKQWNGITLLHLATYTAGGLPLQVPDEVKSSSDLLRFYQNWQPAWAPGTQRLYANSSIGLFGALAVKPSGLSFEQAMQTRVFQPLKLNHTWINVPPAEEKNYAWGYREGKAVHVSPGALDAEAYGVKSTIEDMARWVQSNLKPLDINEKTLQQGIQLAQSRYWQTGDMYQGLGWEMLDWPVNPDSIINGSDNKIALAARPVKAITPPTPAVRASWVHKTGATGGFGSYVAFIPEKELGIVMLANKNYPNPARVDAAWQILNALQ
The test system of another data set is MDH or AmpC. Kind of data set: Aggregation counter-screen, enzyme not specified per compound. It is filed as biochemical. The settings on record: for inhibition of MDH or AmpC: absence of detergent; for inhibition of MDH or AmpC with detergent: with 0.01% of detergent.
The test system of a further data set is SARS-CoV-2. Kind of data set: Antiviral activity versus cell toxicity. Format: cell-based.
The target of data set [4] is T1, SARS-CoV-2 Nsp14. Description: Mechanism of action: IC50 at varying SAM and RNA concentrations. Format: biochemical. The settings on record: varying SAM or RNA concentration.
The test system of data set [5] is panel of 30 human SAM-dependent MTases. Description: Selectivity panel of 30 human SAM-dependent protein and RNA MTases. It is filed as biochemical. The settings on record: compounds at 10 μM, 30 human MTases.
Data set [6] deals with T1, SARS-CoV-2 Nsp14. It is filed as biochemical. The note with it: preincubated at 10-fold IC50 for 1 h, diluted 100-fold.

Turning to `O=C(NC1CSC1)c1ncnn2cccc12` [‘5763, N-(Thietan-3-yl)pyrrolo[2,1-f][1,2,4]triazine-4-carboxamide], the “colloid-like particle formation by DLS” value in data set [1] was “CACs at relevant concentrations”.

Turning to `C=CC(=O)N(C)c1ccc(C(=O)Nc2ccc(-c3cn4ccsc4n3)cc2)cc1` [acryl41], at Nsp14, the “covalent adduct formation with Nsp14 by mass spectrometry” value was “did not form a measurable adduct by mass spectrometry”.

For `Cn1ncc(N)c1-c1cc2ccccc2[nH]1` [‘6066, 5-(1H-Indol-2-yl)-1-methyl-1H-pyrazol-4-amine], in data set [1], the “colloid-like particle formation by DLS” value is listed as “CACs at relevant concentrations”.

For `CC(C)SCn1cnc2cnn(C)c2c1=O` [‘5604, 6-((Isopropylthio)methyl)-1-methyl-1H-pyrazolo[4,3-d]-pyrimidin-7(6H)-One], the “inhibition of MDH” value in [2] is recorded as “inhibited MDH”. Besides, the “colloid-like particle formation by DLS” value in data set [1] is recorded as “CACs at relevant concentrations”.

Turning to `CCC(=O)NCCC(=O)N1CCC(C2C(=O)Nc3cc(Cl)ccc32)CC1` (centres unmarked) [ZD160–68, N-(3-(4-(6-Chloro-2-oxoindolin-3-yl)piperidin-1-yl)-3-oxopropyl)-propionamide], the “Nsp14 enzymatic inhibition (in words)” value on SARS-CoV-2 Nsp14 [3] is “inactive; also recorded: no enzymatic inhibition”.

On to `CN(C)c1cncc(NC(=O)c2ccc(C=O)cc2O)c1` [‘1889, N-(5-(Dimethylamino)pyridin-3-yl)-4-formyl-2-hydroxybenza-mide], for which the “inhibition of MDH” value in data set [2] is listed as “did not inhibit either counter-screening enzyme under any measured condition”. In addition, at AmpC β-lactamase (AmpC), the “inhibition of AmpC” value is “did not inhibit either counter-screening enzyme under any measured condition”. For the same molecule, the “CAC relative to Nsp14 IC50” value in data set [1] is on record as “CAC five-fold higher than its Nsp14 IC50”.

Take `N#Cc1c(C(=O)NCc2ccc(O)c([N+](=O)[O-])c2)[nH]c2ccccc12` [‘6943, 3-Cyano-N-(4-hydroxy-3-nitrobenzyl)-1H-indole-2-carboxamide]: the “colloid-like particle formation by DLS” value in data set [1] is “did form colloid-like particles by DLS”. In the data set on MDH or AmpC, the “inhibition of MDH or AmpC” value was “inhibited MDH or AmpC at relevant concentrations” and the “inhibition of MDH or AmpC with detergent” value was “inhibition was largely eliminated”.

`Cn1c(C(=O)NCc2ccc(O)c([N+](=O)[O-])c2)c(Br)c2ccccc21` [‘6947, 3-Bromo-N-(4-hydroxy-3-nitrobenzyl)-1-methyl-1H-indole-2-carboxamide]: the “colloid-like particle formation by DLS” value in data set [1] is recorded as “did form colloid-like particles by DLS”. Further, in the data set on MDH or AmpC, the “inhibition of MDH or AmpC” value is given as “inhibited MDH or AmpC at relevant concentrations” and the “inhibition of MDH or AmpC with detergent” value was “inhibition was largely eliminated”.

By IC50 is commonly meant the concentration needed to halve the response being measured. In the case of `C=CC(=O)NC[C@H](OC)C(=O)N1CCC(C2C(=O)Nc3cc(Cl)ccc32)CC1` (stereo partly drawn) [acryl42_10, N-((2S)-3-(4-(6-Chloro-2-oxoindolin-3-yl)piperidin-1-yl)-2-methoxy-3-oxopropyl)acrylamide], the IC50 against SARS-CoV-2 Nsp14 [3] came out at 7 µM. Besides, on SARS-CoV-2 Nsp14 [3] (relative to parent acryl42), the “fold more potent than acryl42” value was 4.5 fold. For the same molecule, the “antiviral activity versus cell toxicity” value with SARS-CoV-2 is “for none of them could we distinguish anti-viral activity from cell toxicity”.

Consider `Cc1nc2ncc(-c3c[nH]nn3)cc2[nH]1` [‘0222, 2-Methyl-6-(1H-1,2,3-triazol-4-yl)-1H-imidazo[4,5-b]pyridine], for which the “colloid-like particle formation by DLS” value in [1] is “CACs at relevant concentrations”.

As to `Cn1c(=O)[nH]c2ncc(-c3cccc(C(=O)Nc4cccc(C#N)c4)c3)cc21` [‘9213, N-(3-Cyanophenyl)-3-(1-methyl-2-oxo-2,3-dihydro-1H-imidazo-[4,5-b]pyridin-6-yl)benzamide], at SARS-CoV-2 Nsp14 [3] (tested at 30 and 50 μM), the “enzyme inhibition at 30 and 50 μM” value was “more than 50%”. Also, the “colloid-like particle formation by DLS” value in [1] is “did form colloid-like particles by DLS”.

Turning to `C=C(Cl)COC(=O)c1cnc2[nH]ccc2c1` [‘0741, 2-Chloroallyl 1H-pyrrolo[2,3-b]pyridine-5-carboxylate], in data set [2], the “inhibition of MDH” value is reported as “inhibited MDH” and the “inhibition of MDH with detergent” value was “this effect was smaller”.

For `Cc1cc(C(=O)Nc2cccc(N3CCNC3=O)c2C)sc1C=O` [‘4975, 5-Formyl-4-methyl-N-(2-methyl-3-(2-oxoimidazolidin-1-yl)-phenyl)thiophene-2-carboxamide], the “antiviral activity versus cell toxicity” value in the data set on SARS-CoV-2 is “for none of them could we distinguish anti-viral activity from cell toxicity”.

Regarding `Oc1ccccc1-c1ncnc2[nH]ccc12` [‘0683, 2-(7H-Pyrrolo[2,3-d]pyrimidin-4-yl)phenolv], the “inhibition of MDH” value in data set [2] was “both MDH and AmpC”. Besides, the “inhibition of AmpC” value on AmpC β-lactamase (AmpC) is “both MDH and AmpC”. For the same molecule, the “ligand efficiency (LE)” value on SARS-CoV-2 Nsp14 [3] (from Nsp14 IC50) was 0.42 kcal/heavy atom. The “antiviral activity versus cell toxicity” value in the data set with SARS-CoV-2 is recorded as “for none of them could we distinguish anti-viral activity from cell toxicity”. For the same molecule, the “pattern of inhibition versus SAM and RNA” value at SARS-CoV-2 Nsp14 [4] is “competitive and presumably reversible inhibitor of both SAM and RNA binding”.

Consider `Cc1c(C(=O)/C=C/c2cc(Br)c(O)cc2F)c(C#N)c2n1CCC2` [‘6953, (E)-6-(3-(5-Bromo-2-fluoro-4-hydroxyphenyl)acryloyl)-5-methyl-2,3-dihydro-1H-pyrrolizine-7-carbonitrile], for which the “colloid-like particle formation by DLS” value in data set [1] is “did form colloid-like particles by DLS”. Also, in the data set on MDH or AmpC, the “inhibition of MDH or AmpC” value is recorded as “inhibited MDH or AmpC at relevant concentrations” and the “inhibition of MDH or AmpC with detergent” value is listed as “inhibition was largely eliminated”.

As to `O=C(COC(=O)c1cc(-c2ccoc2)n[nH]1)Nc1ccc(Br)cc1` [‘1988, 2-((4-Bromophenyl)amino)-2-oxoethyl 3-(Furan-3-yl)-1H-pyra-zole-5-carboxylate], in [2], the “inhibition of MDH” value is given as “inhibition of MDH was in a relevant range” and the “inhibition of MDH with detergent” value is “inhibition of both enzymes disappeared”. The “inhibition of AmpC with detergent” value against AmpC β-lactamase (AmpC) was “inhibition of both enzymes disappeared”. The “inhibition of panel enzymes (>50% criterion)” value (from here on “inhibition … (>50% criterion)”) in data set [5] is given as “inhibiting nine enzymes more than 50%”. The “reversibility of Nsp14 inhibition by jump/rapid dilution” value on SARS-CoV-2 Nsp14 [6] was “noncovalent inhibitor”. Further, the midpoint of inhibition on SARS-CoV-2 Nsp14 [3], the IC50, lay at 6 µM. In addition, in [1], the “colloid-like particle formation by DLS” value is “formed colloid-like particles by DLS” and the “CAC relative to Nsp14 IC50” value was 10 fold. For the same molecule, the “antiviral activity versus cell toxicity” value in the data set on SARS-CoV-2 was “for none of them could we distinguish anti-viral activity from cell toxicity”. Also, the “pattern of inhibition versus SAM and RNA” value at SARS-CoV-2 Nsp14 [4] is “SAM- and RNA-competitive pattern of inhibition”.

With `N#Cc1ccc(NC(=O)c2cc(C=O)n3c2CCCC3)c2cc(O)ccc12` [‘1911, N-(4-Cyano-7-hydroxynaphthalen-1-yl)-3-formyl-5,6,7,8-tetra-hydroindolizine-1-carboxamide], in data set [2], the “inhibition of MDH” value is “did inhibit AmpC and MDH in the absence of Triton”; the “inhibition of MDH with detergent” value was “this inhibition disappeared”. In addition, on AmpC β-lactamase (AmpC), the “inhibition of AmpC” value is “did inhibit AmpC and MDH in the absence of Triton”; the “inhibition of AmpC with detergent” value was “this inhibition disappeared”. Also, the “inhibition … (>50% criterion)” value in data set [5] is listed as “inhibiting only two histone MTases; also recorded: only hit two very closely related MTases”. The “reversibility of Nsp14 inhibition by jump/rapid dilution” value on SARS-CoV-2 Nsp14 [6] was “little residual inhibition when diluted below its IC50”. Further, in data set [1], the “colloid-like particle formation by DLS” value is recorded as “did form colloid-like particles by DLS at a relevant concentration”. For the same molecule, the “antiviral activity versus cell toxicity” value with SARS-CoV-2 was “for none of them could we distinguish anti-viral activity from cell toxicity”. Moreover, the “covalent adduct formation with Nsp14 by mass spectrometry” value at Nsp14 was “did not increase the molecular mass of Nsp14”.

With `Cc1c(C(=O)/C=C/c2ccc(O)c([N+](=O)[O-])c2)c(C#N)c2n1CCC2` [‘4824, (E)-6-(3-(4-Hydroxy-3-nitrophenyl)acryloyl)-5-methyl-2,3-dihydro-1H-pyrrolizine-7-carbonitrile], in data set [2], the “inhibition of MDH” value is “did inhibit the counter-screening enzymes MDH and AmpC at relevant concentrations”; the “inhibition of MDH with detergent” value is reported as “inhibition was largely or entirely eliminated”. At AmpC β-lactamase (AmpC), the “inhibition of AmpC” value was “did inhibit the counter-screening enzymes MDH and AmpC at relevant concentrations”; the “inhibition of AmpC with detergent” value is “inhibition was largely or entirely eliminated”. In data set [5], the “inhibition … (>50% criterion)” value was “no inhibition greater than 50% for any enzyme in the panel; also recorded: Nsp14-selective”. Besides, the “reversibility of Nsp14 inhibition by jump/rapid dilution” value on SARS-CoV-2 Nsp14 [6] is on record as “inhibition by ‘4824 is not due to the nitrile electrophile”. The “colloid-like particle formation by DLS” value in data set [1] is reported as “did not form detectable particles by DLS”. Further, the “pattern of inhibition versus SAM and RNA” value at SARS-CoV-2 Nsp14 [4] was “SAM- and RNA-competitive pattern of inhibition”.
